Tests used:
[1] = Clearance in rat at 1 mg/kg, iv; format: ADME, organism-based; conditions: in vivo
[2] = Clearance in dog at 1 mg/kg, iv; format: ADME, organism-based, Canis lupus familiaris; conditions: in vivo
[3] = Volume of distribution at steady state in dog at 1 mg/kg, iv; format: ADME, organism-based, Canis lupus familiaris; conditions: in vivo, read-out: Vdss
Outline: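 Rats and dog received 1 mg/kg intravenously, formulated in 12% w/v Captisol in water. Volume of distribution was taken at steady state from the iv plasma profile. Three animals per dosing route.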

[4] = Oral bioavailability in rat at 5 mg/kg; format: ADME, organism-based; conditions: in vivo
[5] = Chemical stability of the compound at pH 2 phosphate buffer assessed as time required for 50% hydrolytic degradation at 100 ug/ml and 40 degreeC by UPLC-UV analysis; format: physicochemical; conditions: dose 100 µg/ml, read-out: Time (converted)
Outline: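 Compound diluted from acetonitrile or DMSO stock to 100 μg/mL final in 50 mM phosphate buffer, pH 2 (or pH 7), ionic strength 0.15 M NaCl, 40 °C in autosampler. Timed injections analysed by reverse-phase UPLC-UV (220 nm); pseudo-first-order kobs from ln c vs time; t50 and t90 calculated.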

[6] = molecular target: T1, Phosphatidylinositol 4,5-bisphosphate 3-kinase catalytic subunit delta isoform (Homo sapiens, UniProt O00329); experiment: Inhibition of PI3K p110delta in human basophil assessed as reduction in anti-FCepsilonR1 mAb-stimulated basophil activation preincubated for 60 mins followed by anti-FCepsilonR1 mAb stimulation and measured after 25 mins by flow cytometry analysis
T1 sequence (O00329 whole entry): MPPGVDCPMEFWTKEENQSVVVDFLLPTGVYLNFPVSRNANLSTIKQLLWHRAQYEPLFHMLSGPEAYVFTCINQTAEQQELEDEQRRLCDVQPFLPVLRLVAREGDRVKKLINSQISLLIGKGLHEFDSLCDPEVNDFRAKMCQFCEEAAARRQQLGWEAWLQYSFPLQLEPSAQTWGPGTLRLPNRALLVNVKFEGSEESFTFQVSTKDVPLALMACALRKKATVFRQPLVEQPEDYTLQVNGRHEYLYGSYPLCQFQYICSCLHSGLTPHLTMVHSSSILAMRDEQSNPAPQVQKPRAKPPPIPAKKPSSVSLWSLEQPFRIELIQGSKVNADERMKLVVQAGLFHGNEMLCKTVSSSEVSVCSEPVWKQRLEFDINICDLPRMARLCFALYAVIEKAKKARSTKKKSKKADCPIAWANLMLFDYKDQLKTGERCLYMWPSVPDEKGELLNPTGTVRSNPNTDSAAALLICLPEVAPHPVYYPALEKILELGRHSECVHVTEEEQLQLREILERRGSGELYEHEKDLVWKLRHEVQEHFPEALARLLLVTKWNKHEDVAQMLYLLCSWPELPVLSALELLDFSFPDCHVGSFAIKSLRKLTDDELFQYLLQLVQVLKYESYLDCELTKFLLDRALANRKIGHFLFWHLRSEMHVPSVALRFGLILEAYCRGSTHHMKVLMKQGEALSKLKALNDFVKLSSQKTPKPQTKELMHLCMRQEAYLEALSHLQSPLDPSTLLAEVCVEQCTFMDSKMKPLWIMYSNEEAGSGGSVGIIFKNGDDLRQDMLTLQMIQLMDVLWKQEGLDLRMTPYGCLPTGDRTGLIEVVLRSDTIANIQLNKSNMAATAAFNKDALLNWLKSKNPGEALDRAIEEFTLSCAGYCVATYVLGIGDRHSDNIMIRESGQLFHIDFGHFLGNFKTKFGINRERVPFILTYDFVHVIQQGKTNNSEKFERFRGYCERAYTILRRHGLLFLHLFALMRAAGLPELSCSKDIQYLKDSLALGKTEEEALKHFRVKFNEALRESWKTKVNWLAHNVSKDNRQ

[7] = molecular target: Phosphatidylinositol 4,5-bisphosphate 3-kinase catalytic subunit gamma isoform (Homo sapiens, UniProt P48736); experiment: Inhibition of PI3K p110gamma in human basophil assessed as reduction in fMLP-induced basophil activation by flow cytometry analysis; format: tissue-based
Chain of Phosphatidylinositol 4,5-bisphosphate 3-kinase catalytic subunit gamma isoform (P48736 whole entry, canonical isoform): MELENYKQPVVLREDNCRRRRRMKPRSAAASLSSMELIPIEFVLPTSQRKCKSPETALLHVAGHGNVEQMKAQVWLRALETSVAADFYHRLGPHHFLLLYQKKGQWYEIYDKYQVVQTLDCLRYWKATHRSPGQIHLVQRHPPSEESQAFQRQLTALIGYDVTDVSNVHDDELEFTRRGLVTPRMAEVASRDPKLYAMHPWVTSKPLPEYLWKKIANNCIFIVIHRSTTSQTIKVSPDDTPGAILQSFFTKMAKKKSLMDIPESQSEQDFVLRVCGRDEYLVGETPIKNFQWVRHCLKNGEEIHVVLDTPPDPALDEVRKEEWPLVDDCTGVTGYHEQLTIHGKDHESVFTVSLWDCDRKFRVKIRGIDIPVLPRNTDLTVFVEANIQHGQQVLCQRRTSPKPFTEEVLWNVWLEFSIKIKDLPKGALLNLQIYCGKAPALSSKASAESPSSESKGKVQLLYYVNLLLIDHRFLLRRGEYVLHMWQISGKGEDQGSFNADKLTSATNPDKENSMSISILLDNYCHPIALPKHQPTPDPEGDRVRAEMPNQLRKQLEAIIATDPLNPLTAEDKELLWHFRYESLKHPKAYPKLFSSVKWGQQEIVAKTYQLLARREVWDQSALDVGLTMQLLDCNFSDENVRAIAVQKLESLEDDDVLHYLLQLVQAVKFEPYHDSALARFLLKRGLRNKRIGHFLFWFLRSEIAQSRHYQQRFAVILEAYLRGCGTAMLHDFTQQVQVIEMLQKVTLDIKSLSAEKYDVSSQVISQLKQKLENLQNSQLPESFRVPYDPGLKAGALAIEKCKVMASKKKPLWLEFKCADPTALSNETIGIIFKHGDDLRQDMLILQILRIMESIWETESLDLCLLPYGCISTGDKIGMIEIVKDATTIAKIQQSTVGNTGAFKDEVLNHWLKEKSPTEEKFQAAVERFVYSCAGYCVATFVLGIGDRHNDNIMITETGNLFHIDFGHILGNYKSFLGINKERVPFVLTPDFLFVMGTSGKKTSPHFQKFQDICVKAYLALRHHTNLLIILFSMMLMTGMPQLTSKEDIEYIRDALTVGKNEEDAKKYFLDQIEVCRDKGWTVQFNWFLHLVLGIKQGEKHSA
Outline: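 Basophil activation via fMLP (p110γ) in 25% serum or in isolated WBCs in low serum, with increasing compound concentrations. Anti-CD63-FITC/anti-CCR3-PE staining; ≥150 (25% serum) or ≥75 (low serum) CCR3-high basophils gated; % CD63-positive normalized to 0.3% DMSO vehicle; concentration corrected for reagent dilution.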

[8] = Inhibition of CYP450 (unknown origin) at 25 uM; format: ADME; conditions: human
[9] = Clearance in Sprague-Dawley rat at 1 mg/kg, iv measured over 24 hrs by LC/MS/MS analysis; format: ADME, organism-based; conditions: in vivo
Outline: (§1)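 Intravenous 1 mg/kg and oral 5 mg/kg doses. Vehicle: 5% ethanol/55% PEG 400/40% water for rats and dogs; 5% ethanol/22% PEG 400/73% water for cynomolgus; 5% ethanol/25% PEG 400/70% water for rhesus. Half-life and MRT from iv; mean ± SD, n = 3 per route.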

[10] = Oral bioavailability in Sprague-Dawley rat at 5 mg/kg measured over 24 hrs by LC/MS/MS analysis; format: ADME, organism-based; conditions: in vivo; outline: as §1
[11] = Clearance in Beagle dog at 1 mg/kg, iv measured over 24 hrs by LC/MS/MS analysis; format: ADME, organism-based, Canis lupus familiaris; conditions: in vivo; outline: as §1
[12] = Clearance in cynomolgus monkey at 1 mg/kg, iv measured over 24 hrs by LC/MS/MS analysis; format: ADME, organism-based, Macaca fascicularis; conditions: in vivo; outline: as §1
[13] = MRT in cynomolgus monkey at 1 mg/kg, iv measured over 24 hrs by LC/MS/MS analysis; format: ADME, organism-based, Macaca fascicularis; conditions: in vivo; outline: as §1
[14] = Volume of distribution at steady state in rhesus monkey at 1 mg/kg, iv measured over 24 hrs by LC/MS/MS analysis; format: ADME, organism-based, Macaca mulatta; conditions: in vivo, read-out: Vdss
Outline: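 Single intravenous dose of 1 mg/kg. Vehicles: rats and dogs 5% ethanol/55% PEG 400/40% water; cynomolgus monkeys 5% ethanol/22% PEG 400/73% water; rhesus monkeys 5% ethanol/25% PEG 400/70% water. Plasma concentration–time data gave Vss and iv half-life. Reported as mean ± SD, n = 3.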

[15] = MRT in rhesus monkey at 1 mg/kg, iv measured over 24 hrs by LC/MS/MS analysis; format: ADME, organism-based, Macaca mulatta; conditions: in vivo; outline: as §1
[16] = Plasma concentration in Lewis rat at 1 to 5 mg/kg, po measured at 12 hrs; format: ADME, organism-based; conditions: dose 1-5 mg/kg
Outline: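 Female Lewis rats given a single oral dose of 1 or 5 mg/kg; plasma concentration–time profiles determined; mean ± SD, n = 3.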

Rattus norvegicus [17] = experiment: Antiarthritic activity in Lewis rat model of Freund's incomplete adjuvant-induced arthritis assessed as reduction in ankle swelling at 0.3 mg/kg, po bid administered for 7 days at 12 hrs interval starting from day 10 to day 16 post-immunization by caliper method relative to control; format: functional; parameters: scale not given: the % may be the effect or the level left; conditions: time 7 day
Outline: (§2)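 Established collagen-induced arthritis in female Lewis rats; oral dosing twice daily for 7 days from day 10 after second immunization. Right and left ankle diameters measured by caliper daily, days 9–18; ankle diameter AUC over days 11–18 compared with arthritic vehicle group (ANOVA, p < 0.05). n = 8/treatment group.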

Rattus norvegicus [18] = experiment: Antiarthritic activity in Lewis rat model of Freund's incomplete adjuvant-induced arthritis assessed as reduction in ankle swelling at 1 mg/kg, po bid administered for 7 days at 12 hrs interval starting from day 10 to day 16 post-immunization by caliper method relative to control; format: functional; parameters: scale not given: the % may be the effect or the level left; conditions: time 7 day; outline: as §2

- clearance [1]: 7.17 mL/min/kg
- clearance [2]: 9 mL/min/kg
- Vd [3]: 1.03 L/kg
- bioavailability [4]: 57%
- half-life at 100 ug/ml [5]: 1200 min
- EC50 [6]: 0.31 nM
- EC50 [7]: 404 nM
- inhibition (INH) [8]: Not Active
- clearance [9]: 7.17 mL/min/kg
- bioavailability [10]: 57%
- clearance [11]: 9 mL/min/kg
- clearance [12]: 6.83 mL/min/kg
- MRT [13]: 3.05 h
- Vd [14]: 1.34 L/kg
- MRT [15]: 2 h
- concentration at 12 h [16]: > 32 nM
SMILES: N#Cc1c(N)nc(N)nc1N[C@H](c1nc2c(F)ccc(Cl)c2c(=O)n1-c1cccnc1)C1CC1 [GS-9901]
- Activity (Rattus norvegicus [17]): 31%
- Activity (Rattus norvegicus [18]): 67%
